{
  "source": "ChEMBL document CHEMBL5033998",
  "about": "“Discovery of DDO-2213 as a Potent and Orally Bioavailable Inhibitor of the WDR5-Mixed Lineage Leukemia 1 Protein-Protein Interaction for the Treatment of MLL Fusion Leukemia” (J Med Chem, 2021)",
  "key": {"[1]": {"assay": "MRT in Sprague-Dawley rat at 10 mg/kg, po measured upto 24 hrs by LC-MS/MS analysis", "assay_type": "ADME, organism-based", "conditions": "in vivo", "outline": "(§1)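 Male SD rats, 6–8 weeks, 220 ± 30 g; single oral dose 10 mg/kg (n = 3). Plasma sampled at 0, 0.25, 0.5, 1, 2, 4, 6, 8 and 24 h, stored at −80 °C, quantified by LC-MS/MS; parameters reported as mean ± SEM.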"}, "[2]": {"assay": "Toxicity in Balb/c nude mouse xenografted with human MV4-11 cells assessed as tolerability at 40 to 120 mg/kg, po administered daily for 21 days relative to control", "assay_type": "organism-based", "conditions": "in vivo, 504 h", "outline": "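Nude BALB/c females bearing MV4-11 xenografts, dosed orally each day for 21 days at 40, 80 or 120 mg/kg, saline vehicle controls (6 mice/group); body weight recorded every other day.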"}, "[3]": {"biological_target": "T1, Histone-lysine N-methyltransferase 2A (Homo sapiens, UniProt Q03164)", "T1 sequence (Q03164 1-2718 limits assumed)": "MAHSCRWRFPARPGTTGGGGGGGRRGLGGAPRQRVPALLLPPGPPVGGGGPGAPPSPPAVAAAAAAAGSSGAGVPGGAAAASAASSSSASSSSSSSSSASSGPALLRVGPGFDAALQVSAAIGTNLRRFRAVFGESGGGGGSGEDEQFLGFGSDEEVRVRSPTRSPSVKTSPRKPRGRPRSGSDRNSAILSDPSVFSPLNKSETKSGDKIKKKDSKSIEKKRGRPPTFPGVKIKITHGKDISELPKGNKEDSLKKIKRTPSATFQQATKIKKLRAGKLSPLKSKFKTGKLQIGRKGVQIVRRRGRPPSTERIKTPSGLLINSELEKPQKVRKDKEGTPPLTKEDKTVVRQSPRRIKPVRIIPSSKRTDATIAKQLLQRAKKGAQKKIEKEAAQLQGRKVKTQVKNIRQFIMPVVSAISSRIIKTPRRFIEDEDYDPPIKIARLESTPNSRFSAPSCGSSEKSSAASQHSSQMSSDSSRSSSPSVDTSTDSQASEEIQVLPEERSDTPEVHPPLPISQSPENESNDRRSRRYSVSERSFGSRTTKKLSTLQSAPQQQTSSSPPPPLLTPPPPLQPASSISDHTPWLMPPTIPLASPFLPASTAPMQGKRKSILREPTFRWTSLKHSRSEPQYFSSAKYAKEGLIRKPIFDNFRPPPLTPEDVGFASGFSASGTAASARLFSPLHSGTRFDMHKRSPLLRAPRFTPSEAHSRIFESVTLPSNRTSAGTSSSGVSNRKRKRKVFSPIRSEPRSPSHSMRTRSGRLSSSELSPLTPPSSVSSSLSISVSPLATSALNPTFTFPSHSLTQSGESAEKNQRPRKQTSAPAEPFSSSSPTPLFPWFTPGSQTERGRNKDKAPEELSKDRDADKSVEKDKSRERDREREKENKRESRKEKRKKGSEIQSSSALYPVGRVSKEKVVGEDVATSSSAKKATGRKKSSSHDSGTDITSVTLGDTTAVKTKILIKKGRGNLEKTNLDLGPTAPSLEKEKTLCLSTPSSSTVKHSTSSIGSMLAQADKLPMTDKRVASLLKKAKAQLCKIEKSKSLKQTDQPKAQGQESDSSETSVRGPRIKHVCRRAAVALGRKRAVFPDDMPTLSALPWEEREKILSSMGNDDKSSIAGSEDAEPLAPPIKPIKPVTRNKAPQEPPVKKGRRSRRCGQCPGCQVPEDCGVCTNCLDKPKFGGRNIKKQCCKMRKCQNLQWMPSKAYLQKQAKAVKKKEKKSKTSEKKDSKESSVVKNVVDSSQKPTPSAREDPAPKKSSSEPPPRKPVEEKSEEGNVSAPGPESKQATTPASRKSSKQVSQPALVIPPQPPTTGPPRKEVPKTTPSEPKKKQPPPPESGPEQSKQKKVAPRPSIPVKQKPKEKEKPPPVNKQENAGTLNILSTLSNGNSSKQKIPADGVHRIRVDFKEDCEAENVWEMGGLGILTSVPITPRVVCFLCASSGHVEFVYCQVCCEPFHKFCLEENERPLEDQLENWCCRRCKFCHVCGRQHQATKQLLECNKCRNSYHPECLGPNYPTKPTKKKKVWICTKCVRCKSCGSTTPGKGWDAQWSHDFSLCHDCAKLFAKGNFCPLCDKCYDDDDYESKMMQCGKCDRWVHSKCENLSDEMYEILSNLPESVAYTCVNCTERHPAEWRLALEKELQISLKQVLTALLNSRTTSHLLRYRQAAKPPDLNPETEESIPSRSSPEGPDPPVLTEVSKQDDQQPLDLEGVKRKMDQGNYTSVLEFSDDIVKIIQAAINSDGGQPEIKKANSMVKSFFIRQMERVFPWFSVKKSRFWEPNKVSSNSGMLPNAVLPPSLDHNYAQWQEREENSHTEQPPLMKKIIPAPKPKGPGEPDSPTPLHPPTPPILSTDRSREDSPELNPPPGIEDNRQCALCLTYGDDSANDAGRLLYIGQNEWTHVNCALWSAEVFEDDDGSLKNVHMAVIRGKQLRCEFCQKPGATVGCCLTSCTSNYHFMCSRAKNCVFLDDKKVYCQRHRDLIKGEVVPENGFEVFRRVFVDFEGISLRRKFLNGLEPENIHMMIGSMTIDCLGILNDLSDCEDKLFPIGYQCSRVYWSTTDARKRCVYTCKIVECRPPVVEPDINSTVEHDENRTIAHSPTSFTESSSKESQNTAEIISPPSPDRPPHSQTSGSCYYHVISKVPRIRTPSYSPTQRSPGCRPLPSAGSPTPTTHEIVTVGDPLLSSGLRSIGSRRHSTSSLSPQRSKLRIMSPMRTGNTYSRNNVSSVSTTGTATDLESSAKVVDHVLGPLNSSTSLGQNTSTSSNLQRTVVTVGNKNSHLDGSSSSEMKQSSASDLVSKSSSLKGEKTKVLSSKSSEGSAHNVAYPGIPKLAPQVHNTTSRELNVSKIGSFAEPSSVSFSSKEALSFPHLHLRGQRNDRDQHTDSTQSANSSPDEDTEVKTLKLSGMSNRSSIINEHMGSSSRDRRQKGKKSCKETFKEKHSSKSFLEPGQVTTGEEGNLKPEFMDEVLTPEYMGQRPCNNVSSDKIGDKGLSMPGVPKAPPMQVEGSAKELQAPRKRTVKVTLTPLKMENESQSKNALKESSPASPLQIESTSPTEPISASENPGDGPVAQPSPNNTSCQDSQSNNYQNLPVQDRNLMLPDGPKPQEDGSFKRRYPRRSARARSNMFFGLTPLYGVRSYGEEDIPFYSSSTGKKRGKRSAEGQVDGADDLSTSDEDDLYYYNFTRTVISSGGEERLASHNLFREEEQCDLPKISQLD", "T1 sequence (Q03164 2719-3969 limits assumed)": "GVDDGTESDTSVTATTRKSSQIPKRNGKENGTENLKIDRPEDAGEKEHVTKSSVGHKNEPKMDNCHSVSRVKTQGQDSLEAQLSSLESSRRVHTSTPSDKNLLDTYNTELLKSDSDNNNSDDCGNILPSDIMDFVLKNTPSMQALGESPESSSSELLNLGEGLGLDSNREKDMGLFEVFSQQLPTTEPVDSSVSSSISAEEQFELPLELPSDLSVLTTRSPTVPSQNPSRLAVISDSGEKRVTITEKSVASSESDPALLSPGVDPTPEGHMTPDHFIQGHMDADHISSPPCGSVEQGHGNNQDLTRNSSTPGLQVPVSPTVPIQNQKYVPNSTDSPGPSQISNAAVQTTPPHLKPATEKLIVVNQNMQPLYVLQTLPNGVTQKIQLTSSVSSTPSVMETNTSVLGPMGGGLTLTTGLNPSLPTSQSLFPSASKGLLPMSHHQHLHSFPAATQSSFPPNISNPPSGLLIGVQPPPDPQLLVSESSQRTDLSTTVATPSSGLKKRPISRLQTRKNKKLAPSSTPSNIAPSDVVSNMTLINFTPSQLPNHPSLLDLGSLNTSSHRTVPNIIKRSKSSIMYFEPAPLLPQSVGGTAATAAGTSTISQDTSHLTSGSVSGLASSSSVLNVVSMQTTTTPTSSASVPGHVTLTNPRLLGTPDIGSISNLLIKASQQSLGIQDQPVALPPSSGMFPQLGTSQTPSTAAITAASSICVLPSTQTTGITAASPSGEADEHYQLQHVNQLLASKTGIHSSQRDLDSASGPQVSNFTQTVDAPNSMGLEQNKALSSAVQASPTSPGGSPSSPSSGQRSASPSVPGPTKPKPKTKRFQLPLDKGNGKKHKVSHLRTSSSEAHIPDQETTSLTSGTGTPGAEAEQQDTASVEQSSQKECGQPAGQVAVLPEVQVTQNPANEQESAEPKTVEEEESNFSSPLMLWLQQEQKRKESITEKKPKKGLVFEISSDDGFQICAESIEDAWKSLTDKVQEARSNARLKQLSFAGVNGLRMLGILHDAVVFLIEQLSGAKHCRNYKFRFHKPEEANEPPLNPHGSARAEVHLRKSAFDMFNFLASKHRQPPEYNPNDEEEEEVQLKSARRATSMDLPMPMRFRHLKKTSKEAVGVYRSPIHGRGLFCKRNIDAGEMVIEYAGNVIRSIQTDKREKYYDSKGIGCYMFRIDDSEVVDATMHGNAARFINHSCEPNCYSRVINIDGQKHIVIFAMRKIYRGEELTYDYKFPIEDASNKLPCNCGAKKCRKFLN", "assay": "Inhibition of MLL1 (unknown origin) in human MV4-11 cells assessed as decrease in Hoxa9 mRNA level at 1 to 10 uM measured after 7 days by RT-PCR analysis", "conditions": "dose 1-10 µM, time 7.0 day"}, "[4]": {"assay": "AUC (0 to t) in Sprague-Dawley rat at 2 mg/kg, iv measured upto 24 hrs by LC-MS/MS analysis", "assay_type": "ADME, organism-based", "parameters": "route intravenous, dose 2 mg/kg, time <=24", "conditions": "in vivo"}, "[5]": {"biological_target": "Histone-lysine N-methyltransferase EZH2 (Homo sapiens, UniProt Q15910)", "sequence (Q15910 whole entry)": "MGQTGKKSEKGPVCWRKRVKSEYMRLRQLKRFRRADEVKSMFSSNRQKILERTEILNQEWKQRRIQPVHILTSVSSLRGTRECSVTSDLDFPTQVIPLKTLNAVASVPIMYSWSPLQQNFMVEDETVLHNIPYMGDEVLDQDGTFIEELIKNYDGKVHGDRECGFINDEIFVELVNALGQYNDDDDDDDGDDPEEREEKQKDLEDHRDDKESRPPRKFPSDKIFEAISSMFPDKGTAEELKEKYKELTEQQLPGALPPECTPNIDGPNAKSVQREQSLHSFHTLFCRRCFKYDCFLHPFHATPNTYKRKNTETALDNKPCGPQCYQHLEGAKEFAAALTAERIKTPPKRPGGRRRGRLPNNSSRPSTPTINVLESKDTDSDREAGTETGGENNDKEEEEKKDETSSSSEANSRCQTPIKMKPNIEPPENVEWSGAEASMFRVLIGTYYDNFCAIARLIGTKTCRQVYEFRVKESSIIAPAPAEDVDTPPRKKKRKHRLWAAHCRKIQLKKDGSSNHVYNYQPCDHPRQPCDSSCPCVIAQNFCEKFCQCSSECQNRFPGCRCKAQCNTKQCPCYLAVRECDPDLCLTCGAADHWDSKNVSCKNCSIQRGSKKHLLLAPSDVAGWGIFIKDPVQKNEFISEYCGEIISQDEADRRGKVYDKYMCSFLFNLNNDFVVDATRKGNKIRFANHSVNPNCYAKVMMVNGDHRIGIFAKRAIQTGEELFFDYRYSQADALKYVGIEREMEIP", "assay": "Inhibition of EZH2 (unknown origin) assessed as effect on H3K27 methylation incubated for 30 mins by Alphascreen assay", "outline": "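AlphaScreen: enzyme, SAM and compound mixed in 10 mM PBS for 30 min at room temperature; acceptor beads and substrate antibody added, 30 min at room temperature, then streptavidin donor beads; read on AlphaScreen reader.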"}, "[6]": {"biological_target": "T1, Histone-lysine N-methyltransferase 2A", "assay": "Inhibition of MLL1 (unknown origin) in human MV4-11 cells assessed as decrease in Meis1 mRNA level at 1 to 10 uM measured after 7 days by RT-PCR analysis", "assay_type": "cell-based", "outline": "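MV4-11 cells treated 7 days at 0, 1, 2.5, 5, 10 μM; total RNA extracted with TRIzol and Hoxa9/Meis1 transcripts measured by quantitative RT-PCR, in triplicate (n = 3); Student's t-tests.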"}, "[7]": {"system": "MOLM-13", "assay": "Antiproliferative activity against human MOLM-13 cells assessed as cell viability incubated for 72 hrs by CCK8 assay", "assay_type": "functional, cell-based", "conditions": "MOLM-13, 72 h", "outline": "(§2)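 Cells seeded at 3000–6000 per well, exposed to inhibitor at several concentrations for 72 h; viability read with CCK8 kit. MV4-11 and K562 grown in modified IMDM + 10% FBS, pen/strep; MOLM-13 in RPMI-1640 + 10% FBS; HUVEC in modified DMEM + 10% FBS; 37 °C, 5% CO2. IC50 as mean ± SD of three independent experiments.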"}, "[8]": {"system": "MV4-11", "assay": "Antitumor activity against human MV4-11 cells xenografted in Balb/c nude mouse assessed as tumor weight inhibition at 80 mg/kg, po administered daily for 21 days relative to control", "assay_type": "functional", "conditions": "MV4-11, po, 504 h", "outline": "(§3)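 MV4-11 flank xenografts (~5 × 10^6 cells) in female BALB/c nude mice, 6 per group; daily oral dosing (40, 80, 120 mg/kg) or saline vehicle for 21 days, then tumors excised and weighed.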"}, "[9]": {"biological_target": "WD repeat-containing protein 5 (Homo sapiens) (UniProt P61964)", "assay": "Binding affinity to WDR5 (unknown origin) assessed as change in entropy by isothermal titration calorimetry assay"}, "[10]": {"assay": "Permeability of compound at pH 7.4 incubated for 4 hrs by PAMPA assay", "assay_type": "ADME", "conditions": "read-out: permeability", "outline": "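Double-sink PAMPA: compound diluted in pH 7.4 donor buffer, permeation through artificial membrane to acceptor over 4 h at 25 °C; donor and acceptor read by UV; mean ± SD of three independent experiments.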"}, "[11]": {"system": "HUVEC", "assay": "Antiproliferative activity against human HUVEC cells assessed as cell viability incubated for 72 hrs by CCK8 assay", "assay_type": "cell-based", "outline": "as §2"}, "[12]": {"assay": "AUC (0 to infinity) in Sprague-Dawley rat at 10 mg/kg, po measured upto 24 hrs by LC-MS/MS analysis", "assay_type": "ADME, organism-based", "parameters": "route oral, dose 10 mg/kg, time <=24", "conditions": "in vivo", "outline": "as §1"}, "[13]": {"assay": "Half life in Sprague-Dawley rat at 2 mg/kg, iv measured upto 24 hrs by LC-MS/MS analysis", "assay_type": "ADME, organism-based", "conditions": "in vivo"}, "[14]": {"system": "MV4-11", "assay": "Antitumor activity against human MV4-11 cells xenografted in Balb/c nude mouse assessed as tumor weight inhibition at 40 mg/kg, po administered daily for 21 days relative to control", "assay_type": "functional", "conditions": "MV4-11, po, 504 h, time 21 day", "outline": "as §3"}, "[15]": {"system": "K562", "assay": "Antiproliferative activity against human K562 cells assessed as cell viability incubated for 72 hrs by CCK8 assay", "assay_type": "functional, cell-based", "conditions": "K562, 72 h", "outline": "as §2"}, "[16]": {"assay": "AUC (0 to t) in Sprague-Dawley rat at 10 mg/kg, po measured upto 24 hrs by LC-MS/MS analysis", "assay_type": "ADME, organism-based", "parameters": "route oral, dose 10 mg/kg, time <=24", "conditions": "in vivo", "outline": "as §1"}},
  "note": "The source made the active and inactive calls. The rule behind the calls is not given here.",
  "data": [
    {"smiles": "CN1CCN(c2cc(F)c(-c3ccc(C(=O)N(C)C)cc3)cc2Nc2ncnc(Cl)c2N)CC1", "values": [
      {"measurement": "MRT", "setting": "[1]", "value": 5.42, "unit": "h"},
      {"measurement": "Activity", "setting": "[2]", "value": "Non-Toxic"},
      {"measurement": "inhibition", "setting": "[3]", "value": "Dose-Dependent Effect"},
      {"measurement": "AUC(0-t) at 24 h", "setting": "[4]", "value": 411, "unit": "ng·h/mL"},
      {"measurement": "IC50", "setting": "[5]", "value": "> 100", "unit": "µM"},
      {"measurement": "inhibition", "setting": "[6]", "value": "Active"},
      {"measurement": "IC50", "setting": "[7]", "value": 13.1, "unit": "µM"},
      {"measurement": "inhibition in vivo at 80 mg/kg", "setting": "[8]", "value": 51.6, "unit": "%"},
      {"measurement": "-TdeltaS", "setting": "[9]", "value": 2.51, "unit": "kcal/mol"},
      {"measurement": "Papp at 4 h", "setting": "[10]", "value": 20.2, "unit": "×10⁻⁶ cm/s"},
      {"measurement": "IC50", "setting": "[11]", "value": "> 100", "unit": "µM"},
      {"measurement": "AUC(0-inf)", "setting": "[12]", "value": 1740, "unit": "ng·h/mL"},
      {"measurement": "half-life", "setting": "[13]", "value": 1.7, "unit": "h"},
      {"measurement": "inhibition in vivo at 40 mg/kg", "setting": "[14]", "value": 36.4, "unit": "%"},
      {"measurement": "IC50", "setting": "[15]", "value": "> 100", "unit": "µM"},
      {"measurement": "AUC(0-t) at 24 h", "setting": "[16]", "value": 1320, "unit": "ng·h/mL"}
    ]}
  ]
}
